Target: T1, OR10J5 (Homo sapiens) (UniProt Q8NHC4)
T1 sequence (whole entry): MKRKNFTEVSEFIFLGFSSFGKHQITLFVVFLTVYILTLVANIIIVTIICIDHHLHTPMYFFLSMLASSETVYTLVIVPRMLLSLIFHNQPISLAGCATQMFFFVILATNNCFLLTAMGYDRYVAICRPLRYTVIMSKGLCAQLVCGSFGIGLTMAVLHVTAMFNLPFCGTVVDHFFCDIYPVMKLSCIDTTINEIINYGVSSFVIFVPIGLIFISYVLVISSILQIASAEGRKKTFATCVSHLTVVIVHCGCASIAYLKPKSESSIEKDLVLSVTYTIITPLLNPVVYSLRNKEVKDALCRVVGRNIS
Details: stereoisomer not certain
Outline: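 Each receptor–molecule pair is labelled responsive or non-responsive (inactive) according to whether the original authors judged the measured signal statistically different from baseline. The data were taken from the main text and supplementary material of published papers and checked for typos and inconsistencies. Assay methods differed by source, with transient luciferase assays in mammalian cell lines being common.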
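Also: active if original authors judged signal statistically different from baseline.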

| Structure (SMILES) | odorant receptor agonist call |
| --- | --- |
| CCCCCCCCCC(=O)[O-].[H+] | inactive |
| CCCCC(=O)O | inactive |

Source: the M2OR odorant receptor database
